Values after ≈ are worked out from the molar mass of the structure shown. Each block holds one compound with its values, some of them ahead of it.
How the values were obtained:
Mus musculus [1] = assay: Concentration of 2-Amino-9-(4-hydroxy-3-hydroxymethyl)but-1-yl)purine in blood of mice after 0.25 hours upon oral administration; format: functional, organism-based
In short: (§1)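 Single oral gavage dose of 0.2 mmol/kg in 0.1 mL 1% (carboxymethyl)cellulose to female Balb/c mice (20 g), fasted 18 h. Heparinized cardiac-puncture blood was taken at 0.25, 1 and 3 h, pooled equally from three mice per time point, and deproteinized with an equal volume of 16% TCA. Supernatant was neutralized with NaHCO3 and run on C18 HPLC in duplicate in 5 mM KH2PO4. The 2-aminopurine was read at 310 nm; detection limit 1 μM.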

Mus musculus [2] = assay: Concentration of 2-Amino-9-(4-hydroxy-3-hydroxymethyl)but-1-yl)purine in blood of mice after 1 hour upon oral administration; format: functional, organism-based; in short: as §1
Mus musculus [3] = assay: Concentration of 9-[4-Hydroxy-3-(hydroxymethyl)but-1-yl)guanine in blood of mice after 0.25 hours upon oral administration; format: functional, organism-based
In short: (§2)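 Female Balb/c mice (20 g), food withheld 18 h, got one oral gavage dose of 0.2 mmol/kg in 0.1 mL 1% (carboxymethyl)cellulose. Blood was drawn by heparinized cardiac puncture at 0.25, 1 and 3 h, with three mice pooled per time point. It was treated with an equal volume of 16% TCA, centrifuged and NaHCO3-neutralized. The guanine analyte was measured by C18 HPLC at 254 nm in duplicate.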

Mus musculus [4] = assay: Concentration of 9-[4-Hydroxy-3-(hydroxymethyl)but-1-yl)guanine in blood of mice after 1 hour upon oral administration; format: functional, organism-based; in short: as §2
Mus musculus [5] = assay: Concentration of 9-[4-Hydroxy-3-(hydroxymethyl)but-1-yl)guanine in blood of mice after 3 hours upon oral administration; format: functional, organism-based; in short: as §2
Mus musculus [6] = assay: Concentration of 2-Amino-9-(4-hydroxy-3-hydroxymethyl)but-1-yl)purine in blood of mice after 3 hours upon oral administration; format: functional, organism-based; in short: as §1
[7] = Aqueous solubility at 25 degrees Centigrade; format: physicochemical; conditions: water; read-out: S
Mus musculus [8] = assay: Concentration of 2-Amino-9-(4-hydroxy-3-hydroxymethyl)but-1-yl)purine in blood of mice after 1 hours upon oral administration; format: functional, organism-based; in short: as §1
Mus musculus [9] = assay: Concentration of 9-[4-Hydroxy-3-(hydroxymethyl)but-1-yl)guanine in blood of mice after 3 hour upon oral administration; format: functional, organism-based; in short: as §2
[10] = Solubility in water; format: physicochemical; conditions: read-out: S

SMILES: CCOc1nc(N)nc2c1ncn2CCC(CO)CO
Concentration (Mus musculus [1]): 25 µM | Concentration (Mus musculus [2]): 11 µM | Concentration (Mus musculus [3]): 6.8 µM | Concentration (Mus musculus [4]): 8 µM | Concentration (Mus musculus [5]): 0.9 µM | Concentration (Mus musculus [6]): < 1 µM

solubility [7]: 19 mg/mL (≈ 54.4 mM)
SMILES: CCC(=O)OCC(CCn1cnc2cnc(N)nc21)COC(=O)CC
Concentration (Mus musculus [1]): 92 µM | Concentration (Mus musculus [2]): 9 µM | Concentration (Mus musculus [3]): 79 µM | Concentration (Mus musculus [4]): 26 µM | Concentration (Mus musculus [5]): 2.1 µM | Concentration (Mus musculus [6]): < 1 µM

solubility [7]: 1.2 mg/mL (≈ 3.28 mM)
SMILES: CCC(=O)OCC(CCn1cnc2c(O)nc(N)nc21)COC(=O)CC

SMILES: Nc1nc(OCc2ccccc2)c2ncn(CCC(CO)CO)c2n1
Concentration (Mus musculus [1]): 3 µM | Concentration (Mus musculus [2]): 2 µM | Concentration (Mus musculus [3]): 1.8 µM | Concentration (Mus musculus [4]): 2.1 µM | Concentration (Mus musculus [5]): 0.5 µM | Concentration (Mus musculus [6]): < 1 µM

SMILES: CC(=O)OCC(CO)CCn1cnc2cnc(N)nc21 (stereo unspecified)
Concentration (Mus musculus [1]): 38 µM | Concentration (Mus musculus [2]): 3 µM | Concentration (Mus musculus [3]): 51 µM | Concentration (Mus musculus [4]): 20 µM | Concentration (Mus musculus [5]): 1.2 µM | Concentration (Mus musculus [6]): < 1 µM

SMILES: Nc1ncc2ncn(CCC(CO)COP(=O)(O)O)c2n1 (stereo unspecified)
Concentration (Mus musculus [1]): 4 µM | Concentration (Mus musculus [8]): 8 µM | Concentration (Mus musculus [3]): 8.7 µM | Concentration (Mus musculus [4]): 17 µM | Concentration (Mus musculus [9]): 5.2 µM | Concentration (Mus musculus [6]): 1 µM

SMILES: Nc1nc(O)c2ncn(CCC(CO)CO)c2n1
Concentration (Mus musculus [3]): 4.9 µM | Concentration (Mus musculus [4]): 4 µM | Concentration (Mus musculus [5]): 1.1 µM

SMILES: CCCCOc1nc(N)nc2c1ncn2CCC(CO)CO
Concentration (Mus musculus [1]): 19 µM | Concentration (Mus musculus [2]): 11 µM | Concentration (Mus musculus [3]): 5.7 µM | Concentration (Mus musculus [4]): 5.2 µM | Concentration (Mus musculus [5]): < 0.5 µM | Concentration (Mus musculus [6]): 1 µM

solubility [10]: 20 mg/mL (≈ 62.2 mM) | solubility [7]: > 300 mg/mL
SMILES: CC(=O)OCC(CCn1cnc2cnc(N)nc21)COC(C)=O [FAMCICLOVIR]
Concentration (Mus musculus [1]): 69 µM | Concentration (Mus musculus [2]): 3 µM | Concentration (Mus musculus [3]): 74 µM | Concentration (Mus musculus [4]): 17 µM | Concentration (Mus musculus [5]): 1.1 µM | Concentration (Mus musculus [6]): < 1 µM

SMILES: CC1(C)OCC(CCn2cnc3cnc(N)nc32)CO1
Concentration (Mus musculus [1]): 33 µM | Concentration (Mus musculus [8]): 4 µM | Concentration (Mus musculus [3]): 33 µM | Concentration (Mus musculus [4]): 11 µM | Concentration (Mus musculus [5]): 3.2 µM | Concentration (Mus musculus [6]): 1 µM

SMILES: CC(C)Oc1nc(N)nc2c1ncn2CCC(CO)CO
Concentration (Mus musculus [1]): 43 µM | Concentration (Mus musculus [2]): 12 µM | Concentration (Mus musculus [3]): 9.2 µM | Concentration (Mus musculus [4]): 3.8 µM | Concentration (Mus musculus [5]): < 0.5 µM | Concentration (Mus musculus [6]): 1 µM

SMILES: COc1nc(N)nc2c1ncn2CCC(CO)CO
Concentration (Mus musculus [1]): 8 µM | Concentration (Mus musculus [2]): 7 µM | Concentration (Mus musculus [3]): 0.6 µM | Concentration (Mus musculus [4]): 0.9 µM | Concentration (Mus musculus [5]): < 0.5 µM | Concentration (Mus musculus [6]): 2 µM

SMILES: CCCC(=O)OCC(CO)CCn1cnc2cnc(N)nc21 (stereo unspecified)
Concentration (Mus musculus [1]): 57 µM | Concentration (Mus musculus [2]): 7 µM | Concentration (Mus musculus [3]): 64 µM | Concentration (Mus musculus [4]): 28 µM | Concentration (Mus musculus [5]): 2 µM | Concentration (Mus musculus [6]): < 1 µM

solubility [7]: 6.7 mg/mL (≈ 19.9 mM)
SMILES: CC(=O)OCC(CCn1cnc2c(O)nc(N)nc21)COC(C)=O

solubility [7]: 120 mg/mL (≈ 506 mM)
SMILES: Nc1ncc2ncn(CCC(CO)CO)c2n1 [6-DEOXY PENCICLOVIR]
Concentration (Mus musculus [1]): 8 µM | Concentration (Mus musculus [2]): 4 µM | Concentration (Mus musculus [3]): 16 µM | Concentration (Mus musculus [4]): 13 µM | Concentration (Mus musculus [5]): 3.2 µM | Concentration (Mus musculus [6]): 1 µM

SMILES: COC(=O)OCC(CO)CCn1cnc2cnc(N)nc21 (stereo unspecified)
Concentration (Mus musculus [1]): 55 µM | Concentration (Mus musculus [2]): 4 µM | Concentration (Mus musculus [3]): 54 µM | Concentration (Mus musculus [4]): 22 µM | Concentration (Mus musculus [5]): 2.6 µM | Concentration (Mus musculus [6]): < 1 µM

SMILES: Nc1ncc2ncn(CCC(CO)COC(=O)c3ccccc3)c2n1 (stereo unspecified)
Concentration (Mus musculus [1]): 71 µM | Concentration (Mus musculus [2]): 8 µM | Concentration (Mus musculus [3]): 63 µM | Concentration (Mus musculus [4]): 26 µM | Concentration (Mus musculus [5]): 1.1 µM | Concentration (Mus musculus [6]): < 1 µM

SMILES: Nc1nc(Oc2ccccc2)c2ncn(CCC(CO)CO)c2n1
Concentration (Mus musculus [1]): 8 µM | Concentration (Mus musculus [2]): 7 µM | Concentration (Mus musculus [3]): < 0.5 µM | Concentration (Mus musculus [4]): < 0.5 µM | Concentration (Mus musculus [5]): < 0.5 µM | Concentration (Mus musculus [6]): < 1 µM

solubility [7]: 3 mg/mL (≈ 11.8 mM)
SMILES: Nc1nc2c(ncn2CCC(CO)CO)c(=O)[nH]1 [PENCICLOVIR]

SMILES: Nc1ncc2ncn(CCC3COP(=O)(O)OC3)c2n1 (stereo unspecified)
Concentration (Mus musculus [1]): < 1 µM | Concentration (Mus musculus [2]): < 1 µM | Concentration (Mus musculus [3]): 1 µM | Concentration (Mus musculus [4]): 1 µM | Concentration (Mus musculus [5]): 2.6 µM | Concentration (Mus musculus [6]): < 1 µM

From ChEMBL document CHEMBL1124547, “Prodrugs of the selective antiherpesvirus agent 9-[4-hydroxy-3-(hydroxymethyl)but-1-yl]guanine (BRL 39123) with improved gastrointestinal absorption properties” (J Med Chem, 1989)
